# Only some compounds are listed: those with a hit (about 1.6% of all), similar ones and a draw of the others.
# LEDGF integ inh – blockers of LEDGF/p75-dependent integrase strand transfer – biochemical, TR-FRET, high throughput, primary screen | inhibition, % at 3.7 µM | 0.64% of 370,000 active | AID 743269, 2014 | TR-FRET IN-LEDGF/p75 DNA integration, Eu/Cy5 | HIV-1 integrase (with human LEDGF/p75);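 active means inhibition above the screen-wide mean plus 3 SD, cut at about 13% in these data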;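 further: signal is the Cy5 over europium emission ratio at 671 and 618 nm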
# MBD2 DNA inh – inhibitors of MBD2 binding to methylated DNA, primary screen, biochemical, TR-FRET, DNA-binding domain, human; 0.31% of 370,000 active; MBD2 binding to methylated oligonucleotide; AID 686964, 2013; inhibition, % at 4.4 µM; in the data active means inhibition above about 13%
# TDP2 absorb – human TDP2 enzyme inhibitors, primary screen, biochemical, epi absorbance, recombinant enzyme; Tyrosyl-DNA phosphodiesterase 2 (Homo sapiens), O95551; T5PNP hydrolysis, p-nitrophenol absorbance 415 nm; inhibition, % at 12.8 µM; 0.34% of 370,000 active; AID 720702, 2013;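 active means inhibition above the mean of all tested compounds plus 3 SD, set per campaign, cut at about 25% in these data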
# Target sequence (O95551 whole entry, looked up): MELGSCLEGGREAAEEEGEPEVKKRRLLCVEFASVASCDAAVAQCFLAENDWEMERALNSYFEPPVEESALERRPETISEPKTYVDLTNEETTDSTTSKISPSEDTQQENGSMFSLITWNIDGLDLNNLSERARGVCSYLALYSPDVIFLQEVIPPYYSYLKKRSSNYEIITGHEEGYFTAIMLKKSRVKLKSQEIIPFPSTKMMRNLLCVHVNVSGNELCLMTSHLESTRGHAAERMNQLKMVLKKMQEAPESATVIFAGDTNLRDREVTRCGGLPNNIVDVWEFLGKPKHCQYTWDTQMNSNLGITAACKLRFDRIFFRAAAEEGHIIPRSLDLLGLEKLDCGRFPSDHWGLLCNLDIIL
#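 Test system: human TDP2 enzyme; Input: 120 nM TDP2 per well; Buffer or medium: Mg2+-containing Tris-HCl buffer, pH 7.5; Reagent: 5 mM T5PNP; Dosing: 12.8 µM single point, 1% DMSO; Incubation: reaction 2 h, 37 °C; Detection: p-Nitrophenol epi absorbance; Read-out: % inhibition relative to enzyme-containing and enzyme-free wells; Replicates: single well per compound.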
# UHRF1 binding – UHRF1 methylated DNA binding inhibitors, primary screen, counter-screen for MBD2 inhibitor project, biochemical, TR-FRET, human UHRF1, single concentration. UHRF1 binding to methylated oligo. 0.75% of 370,000 active. inhibition, % at 4.4 µM. E3 ubiquitin-protein ligase UHRF1 (Homo sapiens), Q96T88; in the data active means inhibition above about 21%;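 further: UHRF1 SRA domain binding a hemimethylated CpG hairpin DNA probe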
# IN multimer up – HIV-1 IN multimer formation enhancers, counter-screen for LEDGF/p75 integration inhibitor project, biochemical, TR-FRET; shares compounds with LEDGF integ inh; TR-FRET HIV-1 integrase multimerization; activation, % at 7.7 µM; 17% of 2,000 active; AID 1053131, 2014; in the data active means activation above about 8.9%
# TRFRET interf – TR-FRET optical interference artefacts, confirmation, artefact control for LEDGF/p75-dependent integration inhibitor project, biochemical, HIV-1 IN multimerization | 2,000 tested, under 10 active | shares compounds with LEDGF integ inh | AID 1053135, 2014 | TR-FRET optical interference counterscreen | inhibition, % at 7.7 µM;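 active means inhibition above the mean over all tested compounds plus 3 SD, which no compound reached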
# LEDGF integ conf – inhibitors of HIV-1 IN-LEDGF/p75 DNA integration, confirmation, biochemical, TR-FRET; shares compounds with LEDGF integ inh; TR-FRET LEDGF/p75-dependent HIV-1 integration; inhibition, % at 3.7 µM; 36% of 2,000 active; AID 1053136, 2014; in the data active means inhibition above about 14%
# Numbers stand for hits; 0 = inactive; - = no result shown.
SMILES,LEDGF integ inh,MBD2 DNA inh,TDP2 absorb,UHRF1 binding,IN multimer up,TRFRET interf,LEDGF integ conf
CN(C)[C@@H]1C(=O)C(C(N)=O)=C(O)[C@@]2(O)C(=O)C3=C(O)c4c(O)ccc(Cl)c4[C@@](C)(O)C3C[C@@H]12 (stereo not given in full),28,0,0,0,14,0,28
O=[N+]([O-])c1ccc(N2CCOCC2)c2c1no[n+]2[O-],14,0,0,0,0,0,0
O=C1NC(=O)C(=Cc2cc3c(cc2[N+](=O)[O-])OCO3)C(=O)N1,21,0,0,0,0,0,0
CCc1nc2ccccc2c(=O)n1-c1ccccc1OC,25,0,0,0,0,0,0
Cc1ccccc1-n1c(O)c(C=Nc2ccc(N(C)C)cc2)c(=O)[nH]c1=O,19,0,0,0,0,0,0
C[C@]12CCC3C(CC[C@H]4C[C@H](N)CC[C@]34C)C1CC[C@H]2O (stereo not given in full),21,0,0,0,0,0,0
O=C(NCCN1CCC2(CC1)C(=O)NCN2c1ccccc1)c1cccc2c1-c1ccccc1C2=O,0,0,0,0,-,-,-
CC(Cc1ccc(O)cc1)NCC(O)c1ccc(O)c(O)c1 (stereo not given),35,0,0,0,10,0,63
CC[C@@H]1C[C@H]2CC[C@H](O2)[C@H](C)C(=O)O[C@@H](C)C[C@@H]2CC[C@@H](O2)[C@@H](C)C(=O)O[C@H](C)C[C@H]2CC[C@H](O2)[C@H](C)C(=O)O[C@@H](C)C[C@@H]2CC[C@@H](O2)[C@@H](C)C(=O)O1,0,0,0,0,-,-,-
COc1ccc(N2C(=O)NC(=O)/C(=C\c3ccccc3[N+](=O)[O-])C2=O)cc1,0,0,0,0,-,-,-

# Source: PubChem
